In PMC4306484 (ACS Chemical Neuroscience, 2014):
Marks after values point to notes of the source that are not given here. Blank lines part the entries; values can stand above or below the compound they belong to.

Columns and labels:
[1] = biological target: T1, rat mGlu8 (Rattus norvegicus, UniProt P70579); test: Thallium flux assay, HEK293 cells expressing rat mGlu8 and GIRK1/2 channels; type: cell-based
[2] = biological target: human mGlu4 (Homo sapiens, UniProt Q14833); test: Calcium mobilization assay, human mGlu4/Gqi5/CHO cells; type: cell-based; details: for Kb / log α (affinity cooperativity) / log β (efficacy cooperativity) / α / β: calcium assay
[3] = biological target: rat mGlu7 (Rattus norvegicus, UniProt P35400); test: Calcium mobilization assay, rat mGlu7/Gα15/HEK cells; type: cell-based; details: for Kb / log α (affinity cooperativity) / log β (efficacy cooperativity) / log τB / α / β / τB: calcium assay
[4] = biological target: T1, rat mGlu8; test: Calcium mobilization assay, rat mGlu8/Gα15/HEK cells; type: cell-based; details: for Kb / log α (affinity cooperativity) / log β (efficacy cooperativity) / log τB / α / β / τB: calcium assay
[5] = biological target: rat mGlu2 (Rattus norvegicus, UniProt P31421); test: Fold-shift assay in rat mGlu2/Gα15-expressing cells; type: cell-based; details: listed as VU0155094
[6] = system: SC-CA1 synapse; test: Extracellular field potential recordings; design: species or system C57BL6/J mice; details: for effect on fEPSP slope: agonist alone: 3 μM LSP1-2111, 1 μM DCPG or 30 μM LSP4-2022
Summary of the method: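 Coronal hippocampal slices (400 μm) from six-week-old male mice anesthetized with isoflurane, cut in ice-cold sucrose solution. Slices recovered in NMDG-HEPES (15 min, 32 °C), then in ACSF (≥1 h, RT), and were perfused with 32 °C ACSF. CA1 stratum radiatum recordings used paired pulses (100 μs, 20 ms apart, 0.05 Hz). After 10 min baseline, drugs in ACSF were given for 5 or 10 min; PAM was preapplied 5 min, then coapplied with agonist. Slopes from three sweeps were averaged and normalized to predrug baseline. Paired-pulse ratio was second/first slope. N = 3–4; mean ± SEM.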

[7] = biological target: mGlu4 (Rattus norvegicus, UniProt P31423); test: Thallium flux assay, cells expressing mGlu4 and GIRK1/2; type: cell-based; details: GIRK assay
mGlu4, sequence (P31423 33-912): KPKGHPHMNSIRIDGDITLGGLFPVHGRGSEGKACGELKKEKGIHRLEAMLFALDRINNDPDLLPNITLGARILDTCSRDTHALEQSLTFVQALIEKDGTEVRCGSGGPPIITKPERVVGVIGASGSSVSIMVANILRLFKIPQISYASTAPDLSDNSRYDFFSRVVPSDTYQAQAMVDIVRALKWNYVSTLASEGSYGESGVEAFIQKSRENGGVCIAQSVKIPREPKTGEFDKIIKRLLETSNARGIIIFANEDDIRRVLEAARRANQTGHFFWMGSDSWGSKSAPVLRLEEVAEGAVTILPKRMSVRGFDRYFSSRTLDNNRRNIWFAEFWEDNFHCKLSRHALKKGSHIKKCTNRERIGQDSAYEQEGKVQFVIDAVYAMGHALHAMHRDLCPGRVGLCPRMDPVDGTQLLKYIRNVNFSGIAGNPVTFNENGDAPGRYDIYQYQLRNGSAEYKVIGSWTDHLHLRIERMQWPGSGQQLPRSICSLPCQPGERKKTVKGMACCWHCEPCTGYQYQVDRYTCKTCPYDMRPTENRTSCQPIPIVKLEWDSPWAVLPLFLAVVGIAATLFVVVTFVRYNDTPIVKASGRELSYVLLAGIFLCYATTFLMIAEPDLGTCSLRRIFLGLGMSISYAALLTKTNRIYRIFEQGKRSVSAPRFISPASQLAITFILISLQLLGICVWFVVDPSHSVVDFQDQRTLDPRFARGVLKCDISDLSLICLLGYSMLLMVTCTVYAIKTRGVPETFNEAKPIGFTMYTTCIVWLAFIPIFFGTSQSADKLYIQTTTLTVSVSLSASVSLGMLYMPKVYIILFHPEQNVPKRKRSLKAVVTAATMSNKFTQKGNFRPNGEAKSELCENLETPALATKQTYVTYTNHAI

human mGlu4, sequence (Q14833 33-912): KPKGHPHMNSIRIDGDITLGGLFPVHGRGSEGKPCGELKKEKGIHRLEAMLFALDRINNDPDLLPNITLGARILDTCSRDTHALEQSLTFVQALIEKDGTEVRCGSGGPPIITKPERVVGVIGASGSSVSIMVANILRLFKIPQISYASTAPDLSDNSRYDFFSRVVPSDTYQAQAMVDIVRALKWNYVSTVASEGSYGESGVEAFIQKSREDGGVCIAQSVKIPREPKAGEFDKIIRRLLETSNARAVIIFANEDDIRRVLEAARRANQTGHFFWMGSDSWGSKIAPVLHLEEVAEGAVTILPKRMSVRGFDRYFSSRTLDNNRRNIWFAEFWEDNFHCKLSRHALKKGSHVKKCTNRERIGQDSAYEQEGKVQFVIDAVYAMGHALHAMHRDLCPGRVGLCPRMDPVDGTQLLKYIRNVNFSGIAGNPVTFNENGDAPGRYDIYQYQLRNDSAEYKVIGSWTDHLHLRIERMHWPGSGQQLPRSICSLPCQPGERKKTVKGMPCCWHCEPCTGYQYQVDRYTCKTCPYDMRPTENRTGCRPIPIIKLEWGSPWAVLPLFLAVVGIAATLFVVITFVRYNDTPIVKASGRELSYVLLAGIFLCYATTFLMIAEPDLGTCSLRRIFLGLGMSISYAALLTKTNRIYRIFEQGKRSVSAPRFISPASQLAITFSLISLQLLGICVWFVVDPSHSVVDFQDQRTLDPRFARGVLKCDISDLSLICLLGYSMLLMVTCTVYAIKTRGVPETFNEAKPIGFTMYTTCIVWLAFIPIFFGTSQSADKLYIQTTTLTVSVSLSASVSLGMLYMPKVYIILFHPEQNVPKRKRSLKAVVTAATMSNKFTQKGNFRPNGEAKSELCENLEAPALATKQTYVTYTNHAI
T1 sequence (P70579 34-908): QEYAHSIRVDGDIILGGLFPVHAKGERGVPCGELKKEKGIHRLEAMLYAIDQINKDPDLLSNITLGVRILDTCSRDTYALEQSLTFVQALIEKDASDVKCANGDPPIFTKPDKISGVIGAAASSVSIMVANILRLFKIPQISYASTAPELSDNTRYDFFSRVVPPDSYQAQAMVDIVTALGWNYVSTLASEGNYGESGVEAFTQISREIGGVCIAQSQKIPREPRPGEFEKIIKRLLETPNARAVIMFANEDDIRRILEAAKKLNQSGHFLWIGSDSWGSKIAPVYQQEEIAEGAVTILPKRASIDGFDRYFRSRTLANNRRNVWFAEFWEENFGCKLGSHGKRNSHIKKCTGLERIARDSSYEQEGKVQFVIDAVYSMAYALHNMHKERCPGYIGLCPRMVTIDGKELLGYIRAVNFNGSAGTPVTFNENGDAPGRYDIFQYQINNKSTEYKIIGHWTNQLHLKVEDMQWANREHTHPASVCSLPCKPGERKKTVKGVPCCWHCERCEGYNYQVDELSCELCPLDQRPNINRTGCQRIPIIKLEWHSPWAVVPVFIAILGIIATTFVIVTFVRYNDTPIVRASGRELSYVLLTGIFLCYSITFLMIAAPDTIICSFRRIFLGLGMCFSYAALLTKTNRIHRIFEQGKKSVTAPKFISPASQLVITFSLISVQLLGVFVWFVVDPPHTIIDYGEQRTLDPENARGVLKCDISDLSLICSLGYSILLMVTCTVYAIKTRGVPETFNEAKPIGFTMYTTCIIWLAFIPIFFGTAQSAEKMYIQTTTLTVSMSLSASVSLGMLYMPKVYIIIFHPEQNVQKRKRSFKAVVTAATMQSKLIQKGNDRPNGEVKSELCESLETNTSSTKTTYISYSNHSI
rat mGlu7, sequence (P35400 35-915): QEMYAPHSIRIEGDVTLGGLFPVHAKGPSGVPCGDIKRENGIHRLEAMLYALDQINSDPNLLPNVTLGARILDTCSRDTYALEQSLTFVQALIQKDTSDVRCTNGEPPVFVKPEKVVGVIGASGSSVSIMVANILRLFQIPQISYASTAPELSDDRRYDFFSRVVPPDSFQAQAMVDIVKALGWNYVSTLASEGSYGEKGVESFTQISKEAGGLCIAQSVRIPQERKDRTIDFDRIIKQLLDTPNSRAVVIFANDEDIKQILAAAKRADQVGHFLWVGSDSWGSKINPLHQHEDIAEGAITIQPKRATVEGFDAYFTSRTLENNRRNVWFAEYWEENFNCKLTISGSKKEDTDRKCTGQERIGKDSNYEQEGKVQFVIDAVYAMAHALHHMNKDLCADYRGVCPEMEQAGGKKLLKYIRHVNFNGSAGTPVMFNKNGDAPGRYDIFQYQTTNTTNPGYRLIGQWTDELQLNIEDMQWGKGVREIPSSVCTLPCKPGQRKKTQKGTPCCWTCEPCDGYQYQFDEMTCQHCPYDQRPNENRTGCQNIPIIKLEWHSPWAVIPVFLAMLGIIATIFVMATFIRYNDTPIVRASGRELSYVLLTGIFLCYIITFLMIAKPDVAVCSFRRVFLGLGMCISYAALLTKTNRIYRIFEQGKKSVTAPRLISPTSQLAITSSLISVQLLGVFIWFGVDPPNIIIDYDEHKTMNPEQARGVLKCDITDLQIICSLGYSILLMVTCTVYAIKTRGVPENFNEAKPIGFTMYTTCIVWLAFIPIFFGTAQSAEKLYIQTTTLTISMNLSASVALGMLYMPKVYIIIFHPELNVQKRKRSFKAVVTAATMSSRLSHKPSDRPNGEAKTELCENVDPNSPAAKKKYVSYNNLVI
rat mGlu2, sequence (P31421 19-872): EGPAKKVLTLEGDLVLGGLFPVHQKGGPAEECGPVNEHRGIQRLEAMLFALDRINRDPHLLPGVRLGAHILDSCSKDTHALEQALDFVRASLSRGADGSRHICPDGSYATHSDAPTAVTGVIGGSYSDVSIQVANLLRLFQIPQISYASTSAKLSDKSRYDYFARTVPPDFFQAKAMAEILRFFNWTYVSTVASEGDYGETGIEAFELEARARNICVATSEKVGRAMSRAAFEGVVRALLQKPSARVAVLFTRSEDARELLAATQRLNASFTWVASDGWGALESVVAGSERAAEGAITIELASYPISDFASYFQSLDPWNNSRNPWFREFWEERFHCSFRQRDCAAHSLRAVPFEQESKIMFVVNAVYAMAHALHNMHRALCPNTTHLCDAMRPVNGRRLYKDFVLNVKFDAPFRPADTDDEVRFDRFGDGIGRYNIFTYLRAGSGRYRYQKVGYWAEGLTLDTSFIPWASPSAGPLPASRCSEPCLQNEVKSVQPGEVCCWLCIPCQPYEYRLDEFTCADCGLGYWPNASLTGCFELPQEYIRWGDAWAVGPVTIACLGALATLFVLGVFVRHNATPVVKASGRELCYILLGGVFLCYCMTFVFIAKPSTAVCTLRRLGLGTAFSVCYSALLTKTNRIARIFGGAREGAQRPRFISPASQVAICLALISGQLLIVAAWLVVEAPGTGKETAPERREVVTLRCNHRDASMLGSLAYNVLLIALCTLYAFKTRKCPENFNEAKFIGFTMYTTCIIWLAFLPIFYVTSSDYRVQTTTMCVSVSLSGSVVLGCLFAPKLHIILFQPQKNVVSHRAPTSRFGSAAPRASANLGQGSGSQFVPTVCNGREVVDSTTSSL

EC50 [1]: 1620 nM
agonist activity in the absence of glutamate [1]: did not exhibit agonist activity
Kb ([2]; KB, agonist Glu): 13.3 µM
Kb ([2]; KB, agonist L-AP4): 13.2 µM
Kb ([2]; KB, agonist LSP4-2022): 10.6 µM
log α (affinity cooperativity) ([2]; agonist Glu): 0.28 ± 0.07
log β (efficacy cooperativity) ([2]; agonist Glu): 0.16 ± 0.08 ^f ^h
α ([2]; agonist Glu): 1.9
β ([2]; agonist Glu): 1.4
log α (affinity cooperativity) ([2]; agonist L-AP4): –0.15 ± 0.30 ^k
log β (efficacy cooperativity) ([2]; agonist L-AP4): 0.67 ± 0.27 ^f ^i
α ([2]; agonist L-AP4): 0.71
β ([2]; agonist L-AP4): 4.7
log α (affinity cooperativity) ([2]; agonist LSP4-2022): 0.17 ± 0.13 ^l
log β (efficacy cooperativity) ([2]; agonist LSP4-2022): 0.33 ± 0.07 ^j
α ([2]; agonist LSP4-2022): 1.5
β ([2]; agonist LSP4-2022): 2.1
Kb ([2]; pKB, agonist L-AP4, eq 2): 13.2 µM
Kb ([3]; KB, agonist LSP4-2022): 8 µM
fold greater modulator affinity with L-AP4 than with glutamate as agonist ([3]; calcium): 4 fold
log α (affinity cooperativity) ([3]; agonist Glu): 0.58 ± 0.13
log β (efficacy cooperativity) ([3]; agonist Glu): 0.68 ± 0.12 ^g ^h
log τB ([3]; agonist Glu): –0.17 ± 0.03
α ([3]; agonist Glu): 3.8
β ([3]; agonist Glu): 4.8
τB ([3]; agonist Glu): 0.81
log α (affinity cooperativity) ([3]; agonist L-AP4): 0.39 ± 0.21
log β (efficacy cooperativity) ([3]; agonist L-AP4): 0.07 ± 0.03 ^g ^i
log τB ([3]; agonist L-AP4): –0.09 ± 0.04
α ([3]; agonist L-AP4): 2.4
β ([3]; agonist L-AP4): 1.2
log α (affinity cooperativity) ([3]; agonist LSP4-2022): 0.82 ± 0.26 ^l
log β (efficacy cooperativity) ([3]; agonist LSP4-2022): –0.10 ± 0.10 ^g ^j
log τB ([3]; agonist LSP4-2022): –0.22 ± 0.06
α ([3]; agonist LSP4-2022): 6.6
β ([3]; agonist LSP4-2022): 0.8
τB ([3]; agonist LSP4-2022): 0.61
Kb ([3]; pKB, agonist Glu, eq 2): 17 µM
Kb ([3]; pKB, agonist L-AP4, eq 2): 4.17 µM
Kb ([4]; agonist Glu): 8.6 µM
Kb ([4]; agonist L-AP4): 14.7 µM
Kb ([4]; agonist LSP4-2022): 14 µM
log α (affinity cooperativity) ([4]; agonist Glu): 0.61 ± 0.39
log β (efficacy cooperativity) ([4]; agonist Glu): 0.08 ± 0.02 ^h
log τB ([4]; agonist Glu): –0.12 ± 0.03
α ([4]; agonist Glu): 4.1
β ([4]; agonist Glu): 1.2
τB ([4]; agonist Glu): 0.75
log α (affinity cooperativity) ([4]; agonist L-AP4): 0.92 ± 0.08 ^k
log β (efficacy cooperativity) ([4]; agonist L-AP4): 0.05 ± 0.03 ^i
log τB ([4]; agonist L-AP4): –0.14 ± 0.04
α ([4]; agonist L-AP4): 8.3
β ([4]; agonist L-AP4): 1.1
τB ([4]; agonist L-AP4): 0.73
log α (affinity cooperativity) ([4]; agonist LSP4-2022): 0.93 ± 0.06 ^l
log β (efficacy cooperativity) ([4]; agonist LSP4-2022): 0.05 ± 0.06 ^j
log τB ([4]; agonist LSP4-2022): –0.10 ± 0.06
α ([4]; agonist LSP4-2022): 8.6
β ([4]; agonist LSP4-2022): 1.1
τB ([4]; agonist LSP4-2022): 0.80
shift of glutamate concentration-response (PAM or NAM activity) at mGlu2 [5]: inactive
SMILES: COC(=O)c1ccc(-n2c(C)cc(C(=O)CSc3ccc(NC(C)=O)cc3)c2C)cc1 [Compound 1, methyl 4-(3-(2-((4-acetamidophenyl)thio)acetyl)-2,5-dimethyl-1H-pyrrol-1-yl)benzoate]
effect on paired-pulse ratio ([6]; PAM and LSP4-2022 applied together): increases the paired-pulse ratio

log αβ (combined cooperativity) ([7]; agonist Glu): 0.54 ± 0.06 ^i
αβ ([7]; agonist Glu): 3.5
log αβ (combined cooperativity) ([7]; agonist L-AP4): 0.58 ± 0.04 ^j
αβ ([7]; agonist L-AP4): 3.8
log αβ (combined cooperativity) ([7]; agonist LSP4-2022): 0.54 ± 0.003 ^k
αβ ([7]; agonist LSP4-2022): 3.5
Kb ([7]; agonist Glu): 306 nM
Kb ([7]; agonist L-AP4): 304 nM
Kb ([7]; agonist LSP4-2022): 268 nM
SMILES: O=C(Nc1ccc(Oc2ccc(Cl)cn2)c(Cl)c1)c1ccccn1 [Compound 20, N-(3-chloro-4-((5-chloropyridin-2-yl)oxy)phenyl)picolinamide]

SMILES: N[C@H](C(=O)O)c1ccc(C(=O)O)c(C(=O)O)c1 [DCPG, (S)-3,4-dicarboxyphenylglycine]
effect on fEPSP slope [6]: has no effect on fEPSP slope

SMILES: COc1cc(C(O)P(=O)(O)CC[C@H](N)C(=O)O)cc([N+](=O)[O-])c1O (stereo partly drawn) [LSP1-2111, (2S)-2-amino-4-[hydroxy[hydroxy(4-hydroxy-3-methoxy-5-nitro-phenyl)methyl]phosphoryl]butanoic acid]
effect on fEPSP slope [6]: has no effect on fEPSP slope

Fold ΔpKA vs. Glu (fold higher affinity than glutamate) ([2]; calcium): 9 fold
fold lower affinity compared to glutamate ([4]; calcium): 10 fold
SMILES: N[C@@H](CCP(=O)(O)C(O)c1ccc(OCC(=O)O)cc1)C(=O)O (stereo partly drawn) [LSP4-2022, (2S)-2-amino-4-(((4-(carboxymethoxy)phenyl)(hydroxy)methyl)(hydroxy)phosphoryl)butanoic acid, reference compound]
effect on paired-pulse ratio ([6]; 30 μM LSP4-2022 alone): causes an increase in paired-pulse ratio
effect on fEPSP slope [6]: causes a decrease in the fEPSP slope
